ChEMBL document CHEMBL1129424, “Heterocyclic amides: inhibitors of acyl-CoA:cholesterol O-acyl transferase with hypocholesterolemic activity in several species and antiatherosclerotic activity in the rabbit” (J Med Chem, 1996)
Values belong to the compound of their own block, whether it stands above or below them.

Columns and labels:
[1] = molecular target: T1, Sterol O-acyltransferase 1 (Rattus norvegicus, UniProt O70536); assay: Inhibition of Acyl coenzyme A:cholesterol acyltransferase 1 from rat liver microsomes
T1 sequence (O70536 whole entry): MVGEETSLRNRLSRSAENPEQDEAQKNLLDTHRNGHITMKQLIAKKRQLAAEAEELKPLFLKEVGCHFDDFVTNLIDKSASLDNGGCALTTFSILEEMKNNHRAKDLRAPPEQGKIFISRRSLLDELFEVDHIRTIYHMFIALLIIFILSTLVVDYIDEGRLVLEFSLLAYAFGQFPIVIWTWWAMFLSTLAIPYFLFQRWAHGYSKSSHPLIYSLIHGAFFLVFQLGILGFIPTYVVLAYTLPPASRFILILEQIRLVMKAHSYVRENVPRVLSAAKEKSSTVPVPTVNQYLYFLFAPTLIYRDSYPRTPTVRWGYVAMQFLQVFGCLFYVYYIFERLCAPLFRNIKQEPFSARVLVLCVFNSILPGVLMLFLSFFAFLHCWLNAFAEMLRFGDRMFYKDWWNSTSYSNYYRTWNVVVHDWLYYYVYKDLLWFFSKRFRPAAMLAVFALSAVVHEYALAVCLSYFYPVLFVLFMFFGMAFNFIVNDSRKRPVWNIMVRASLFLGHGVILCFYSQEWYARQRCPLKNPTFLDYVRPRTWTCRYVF
Method in brief: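 Microsomes isolated from livers of cholesterol-fed rats were incubated with compound and [1-14C]oleoyl-CoA to measure ACAT inhibition; IC50 reported in μM.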

Rattus norvegicus [2] = assay: Percent change in total cholesterol in the acute cholesterol-fed rat model (APCC) of hypercholesterolemia at 30 mg/Kg; assay type: functional
Method in brief: (§1)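 Acute rat model: compound given by gavage at 30 or 3 mg/kg in 1.5% carboxymethylcellulose/0.2% Tween-20 in water (3-4 pm). Rats then fed overnight a diet with 5.5% peanut oil, 1.5% cholesterol, 0.5% cholic acid. Result is percent decrease in plasma total cholesterol versus controls.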

Rattus norvegicus [3] = assay: Percent change in total cholesterol in the acute cholesterol-fed rat model (APCC) of hypercholesterolemia at 3 mg/Kg; assay type: functional; method in brief: as §1
Oryctolagus cuniculus [4] = assay: Percent change in plasma triglyceride levels at dose 25 mg/Kg in rabbits; assay type: functional
Method in brief: (§2)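 Injured cholesterol-fed rabbits: diet of 0.5% cholesterol, 3% peanut oil, 3% coconut oil for 9 weeks (1 week before, 8 weeks after surgery), producing thoracic aortic and iliac-femoral lesions. Doses 1, 5 or 25 mg/kg. Thoracic aortic lesion coverage, plasma total cholesterol and triglycerides given as percent change versus control; Student's t-test, p < 0.05.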

Oryctolagus cuniculus [5] = assay: Percent change in plasma total cholesterol at dose 25 mg/Kg in rabbits; assay type: functional; method in brief: as §2
Oryctolagus cuniculus [6] = assay: Percent change in lesion coverage relative to control in the thoracic aorta at dose 25 mg/Kg in rabbits; assay type: functional; method in brief: as §2
Canis familiaris = assay: CDOG represents the C-fed female Beagle dog model, data expressed as percent change in TC relative to untreated controls at compound concentration of 10 mg/Kg; assay type: functional, Canis lupus familiaris
Method in brief: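 Cholesterol-fed female Beagle dogs given bulk drug in capsules daily before meals for 1 week at 10 mg/kg. Plasma total cholesterol compared before and after treatment.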

Oryctolagus cuniculus [7] = assay: Percent change in plasma total cholesterol at dose 5 mg/Kg in rabbits; assay type: functional; method in brief: as §2
[8] = molecular target: T2, Sterol O-acyltransferase 1 (Rattus norvegicus) (UniProt O70536); assay: Compound at 25 mg/Kg was tested for the inhibition of rat liver microsomal Acyl coenzyme A:cholesterol acyltransferase 1 in plasma drawn from chow fed rabbits; assay type: cell-free
T2 sequence (whole entry): T1 sequence (O70536 whole entry)
Method in brief: (§3)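 Male New Zealand white rabbits conditioned to meal feeding for 1 week, then given a meal containing drug at 25 mg/kg in 3% peanut oil/3% coconut oil vehicle. Plasma was sampled at 0, 1, 2 and 4 h and extracted into hexane, then redissolved in chloroform/methanol (2:1). It was assayed for liver microsomal ACAT inhibition against standards of compound spiked into rabbit plasma in DMSO.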

Oryctolagus cuniculus [9] = assay: Percent change in TC relative to untreated controls at 5 mg/Kg in cholesterol fed rabbits (CFR)
Oryctolagus cuniculus [10] = assay: Percent change in plasma triglyceride levels at dose 5 mg/Kg in rabbits; assay type: functional; method in brief: as §2
Oryctolagus cuniculus [11] = assay: Percent change in plasma triglyceride levels at dose 1 mg/Kg in rabbits; assay type: functional; method in brief: as §2
[12] = Acyl coenzyme A:cholesterol acyltransferase inhibition in cell culture measured in murine IC-21 macrophages.
Method in brief: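 Murine IC-21 macrophages preincubated 16 h in serum-free DMEM with albumin (20 μM) and phosphatidylserine/cholesterol vesicles; then compound in DMSO for 1 h, then 14C-sodium oleate added for 4 more h. Lipids extracted in hexane/2-propanol with [14C]cholesterol internal standard; neutral lipids separated by TLC, phosphorimaged; protein by Lowry. IC50 is the concentration giving 50% inhibition.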

Oryctolagus cuniculus [13] = assay: Percent change in lesion coverage relative to control in the thoracic aorta at dose 1 mg/Kg in rabbits; assay type: functional; method in brief: as §2
[14] = molecular target: T2, Sterol O-acyltransferase 1 (Rattus norvegicus); assay: Compound at 5 mg/Kg was tested for the inhibition of rat liver microsomal Acyl coenzyme A:cholesterol acyltransferase 1 in plasma drawn from chow fed rabbits; assay type: cell-free
[15] = molecular target: T2, Sterol O-acyltransferase 1 (Rattus norvegicus); assay: Inhibition of rat liver microsomal Acyl coenzyme A:cholesterol acyltransferase 1 from rabbit plasma after an oral dose of 25 mg/kg; assay type: cell-free; method in brief: as §3
Rattus norvegicus [16] = species on record: Rattus norvegicus; assay: Compound was tested for the percent change in total cholesterol (TC) by chronic rat model; assay type: functional
Oryctolagus cuniculus [17] = assay: Percent change in lesion coverage relative to control in the thoracic aorta at dose 5 mg/Kg in rabbits; assay type: functional; method in brief: as §2
Oryctolagus cuniculus [18] = assay: Percent change in plasma total cholesterol at dose 1 mg/Kg in rabbits; assay type: functional; method in brief: as §2
[19] = molecular target: T2, Sterol O-acyltransferase 1 (Rattus norvegicus); assay: Compound at 1 mg/Kg was tested for the inhibition of rat liver microsomal Acyl coenzyme A:cholesterol acyltransferase 1 in plasma drawn from chow fed rabbits; assay type: cell-free
Oryctolagus cuniculus [20] = assay: Percent change in TC relative to untreated controls at 25 mg/Kg in cholesterol fed rabbits (CFR)

IC50 [1]: 24 nM
Compound: CCCCCCCCCCCCc1cc(C(C(=O)Nc2c(C(C)C)cccc2C(C)C)c2ccccc2)no1 (stereo not given)

IC50 [1]: 150 nM
Compound: CCCCCCCCCCCCc1cc(C(C)(C)C(=O)Nc2c(OC)cc(OC)cc2OC)no1
DeltaTC (Rattus norvegicus [2]): -40%

IC50 [1]: 46 nM
Compound: CCCCCCCCCCCCc1cnn(C(C(=O)Nc2c(OC)cc(OC)cc2OC)c2ccccc2)c1 (stereo not given)
DeltaTC (Rattus norvegicus [3]): -59% | DeltaTC (Rattus norvegicus [2]): -72%

Compound: CCCCCCCCCCC(C)(C)C(=O)Nc1c(OC)cc(OC)cc1OC [CL-976]
DeltaTC (Oryctolagus cuniculus [4]): -7% | DeltaTC (Oryctolagus cuniculus [5]): -24% | Activity (Oryctolagus cuniculus [6]): -41%

IC50 [1]: 31 nM
Compound: CCCCCCCCCCCCc1noc(C(C(=O)Nc2c(OC)cc(OC)cc2OC)c2ccccc2)n1 (stereo not given)
DeltaTC (Rattus norvegicus [3]): -58% | DeltaTC (Rattus norvegicus [2]): -60%

IC50 [1]: 51 nM
Compound: CCCCCCCCCCCCc1cc(C(C(=O)Nc2ccc(F)cc2F)c2ccccc2)on1 (stereo not given)
DeltaTC (Rattus norvegicus [2]): -50%

inhibition [8]: 92% | IC50 [12]: 310 nM | inhibition [14]: 68% | inhibition [15]: 92% | inhibition [19]: 0% | IC50 [1]: 22 nM
Compound: CCCCCCCCCCCCc1cc(C(C(=O)Nc2c(OC)cc(OC)cc2OC)c2ccccc2)no1 (stereo not given)
CDOG (Canis familiaris): -44 | DeltaTC (Oryctolagus cuniculus [7]): -27% | DeltaTC (Oryctolagus cuniculus [9]): -66% | DeltaTG (Oryctolagus cuniculus [10]): 66% | DeltaTC (Oryctolagus cuniculus [11]): 24% | DeltaTC (Oryctolagus cuniculus [4]): 157% | Activity (Oryctolagus cuniculus [13]): -20% | CPCC (Rattus norvegicus [16]): -61 | DeltaTC (Rattus norvegicus [3]): -50% | Activity (Oryctolagus cuniculus [17]): -29% | DeltaTC (Oryctolagus cuniculus [5]): -27% | DeltaTC (Oryctolagus cuniculus [18]): -17% | DeltaTC (Rattus norvegicus [2]): -72% | Activity (Oryctolagus cuniculus [6]): -36%

IC50 [1]: 31 nM
Compound: CCCCCCCCCCCCc1nc(C(C(=O)Nc2c(OC)cc(OC)cc2OC)c2ccccc2)no1 (stereo not given)
DeltaTC (Rattus norvegicus [3]): -56% | DeltaTC (Rattus norvegicus [2]): -54%

IC50 [1]: 19 nM
Compound: CCCCCCCCCCCCc1cc(C(C(=O)Nc2c(C(C)C)cccc2C(C)C)c2ccccc2)on1 (stereo not given)
DeltaTC (Rattus norvegicus [3]): -10% | DeltaTC (Rattus norvegicus [2]): -52%

inhibition [8]: 94% | IC50 [12]: 170 nM | inhibition [14]: 46% | inhibition [15]: 94% | inhibition [19]: 0% | IC50 [1]: 15 nM
Compound: CCCCCCCCCCCCc1cc(C(C(=O)Nc2c(OC)cc(OC)cc2OC)c2ccccc2)on1 (stereo not given)
CDOG (Canis familiaris): -44 | DeltaTC (Oryctolagus cuniculus [7]): -32% | DeltaTC (Oryctolagus cuniculus [9]): -64% | DeltaTG (Oryctolagus cuniculus [10]): 111% | DeltaTC (Oryctolagus cuniculus [11]): 1% | DeltaTC (Oryctolagus cuniculus [4]): 168% | DeltaTC (Oryctolagus cuniculus [20]): -76% | Activity (Oryctolagus cuniculus [13]): -53% | CPCC (Rattus norvegicus [16]): -65 | DeltaTC (Rattus norvegicus [3]): -68% | Activity (Oryctolagus cuniculus [17]): -46% | DeltaTC (Oryctolagus cuniculus [5]): -26% | DeltaTC (Oryctolagus cuniculus [18]): -26% | DeltaTC (Rattus norvegicus [2]): -68% | Activity (Oryctolagus cuniculus [6]): -32%

IC50 [1]: 110 nM
Compound: CCCCCCCCCCCCc1cn(C(C(=O)Nc2c(OC)cc(OC)cc2OC)c2ccccc2)cn1 (stereo not given)
DeltaTC (Rattus norvegicus [3]): -43% | DeltaTC (Rattus norvegicus [2]): -62%

IC50 [1]: 100 nM
Compound: CCCCCCCCCCCCc1cc(C(C(=O)Nc2ccc(F)cc2F)c2ccccc2)no1 (stereo not given)
DeltaTC (Rattus norvegicus [2]): -29%

IC50 [1]: 14 nM
Compound: CCCCCCCCCCCCc1nnc(C(C(=O)Nc2c(C(C)C)cccc2C(C)C)c2ccccc2)o1 (stereo not given)
DeltaTC (Rattus norvegicus [3]): -23% | DeltaTC (Rattus norvegicus [2]): -64%

IC50 [1]: 32 nM
Compound: CCCCCCCCCCCCc1cc(CC(=O)Nc2c(OC)cc(OC)cc2OC)on1
DeltaTC (Rattus norvegicus [3]): -42% | DeltaTC (Rattus norvegicus [2]): -59%

IC50 [12]: 48 nM | inhibition [15]: 21% | IC50 [1]: 17 nM
Compound: CCCCCCCCCCCCc1nnc(C(C(=O)Nc2c(OC)cc(OC)cc2OC)c2ccccc2)o1 (stereo not given)
CPCC (Rattus norvegicus [16]): -39 | DeltaTC (Rattus norvegicus [3]): -64% | DeltaTC (Rattus norvegicus [2]): -57%

IC50 [1]: 100 nM
Compound: CCCCCCCCCCCCc1cc(C2(C(=O)Nc3c(OC)cc(OC)cc3OC)CCCC2)no1
DeltaTC (Rattus norvegicus [2]): -29%

IC50 [12]: 54 nM | inhibition [15]: 12% | IC50 [1]: 22 nM
Compound: CCCCCCCCCCCCc1cn(C(C(=O)Nc2c(OC)cc(OC)cc2OC)c2ccccc2)nn1 (stereo not given)
DeltaTC (Rattus norvegicus [3]): -66% | DeltaTC (Rattus norvegicus [2]): -69%
